Measured values published in ChEMBL document CHEMBL4014329, “Selective Inhibition of Escherichia coli RNA and DNA Topoisomerase I by Hoechst 33258 Derived Mono- and Bisbenzimidazoles” (J Med Chem, 2017).
In brackets after ≈: the same amount, converted by molar mass. Activity calls are given as the source filed them. The calls are words filed in the database; no cut-off is given here.

Experiments:
Enterobacter cloacae = test: Antibacterial activity against Enterobacter cloacae ATCC 13047 after 24 hrs by microbroth dilution method; format: functional; settings: ATCC 13047, 24 h
How it was run: (§1)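 Microbroth dilution per CLSI guidelines. Organisms grown in Mueller−Hinton broth at 37 °C with shaking to log phase, pelleted, resuspended in 0.85% saline to OD625 0.1. Final inoculum 5 × 10^5 CFU/mL; triplicate; 24 h at 37 °C. OD625 read; MIC = lowest concentration completely inhibiting growth versus untreated controls.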

[1] = Binding affinity to dA60.dT60 B-DNA duplex (unknown origin) assessed as induction of biphasic transition at <5 uM by UV-vis spectrophotometric analysis
[2] = tested on: Staphylococcus epidermidis; test: Antibacterial activity against Staphylococcus epidermidis ATCC 12384 after 24 hrs by microbroth dilution method; format: functional; settings: ATCC 12384, 24 h; how it was run: as §1
Klebsiella pneumoniae = test: Antibacterial activity against Klebsiella pneumoniae NR15410 after 24 hrs by microbroth dilution method; format: functional; settings: NR15410, 24 h; how it was run: as §1
Enterococcus faecalis = test: Antibacterial activity against Enterococcus faecalis ATCC 29212 after 24 hrs by microbroth dilution method; format: functional; settings: ATCC 29212, 24 h; how it was run: as §1
Shigella flexneri = test: Antibacterial activity against Shigella flexneri 2457NR517 after 24 hrs by microbroth dilution method; format: functional; settings: 2457NR517, 24 h
How it was run: (§2)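 Mueller-Hinton broth cultures grown at 37 °C with shaking to log phase, pelleted, resuspended in 0.85% saline to OD625 0.1. Broth microdilution per CLSI guidelines, final inoculum 5 × 10^5 CFU/mL, in triplicate, 24 h at 37 °C. Growth read as OD625. MIC is the lowest concentration giving complete growth inhibition versus untreated controls.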

Staphylococcus aureus [3] = test: Antibacterial activity against Staphylococcus aureus ATCC 33591 after 24 hrs by microbroth dilution method; format: functional; settings: ATCC 33591, 24 h; how it was run: as §1
Staphylococcus aureus [4] = test: Antibacterial activity against methicillin-resistant Staphylococcus aureus A960649 after 24 hrs by microbroth dilution method; format: functional; settings: A960649, 24 h; how it was run: as §2
[5] = Binding affinity to dA60.dT60 B-DNA duplex (unknown origin) assessed as change in melting temperature at 10 uM by UV-vis spectrophotometric analysis
How it was run: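 UV melting of dA60·dT60 at 1 μM/duplex with compound at 10 μM. Buffer 10 mM sodium cacodylate, 0.1 mM EDTA, 100 mM NaCl, pH 7.0; duplex pre-annealed from 95 °C. Compound stocks in DMSO diluted into buffer. Heating at 0.2 °C/min, monitored at 260 nm, points every 1.0 °C; Tm taken from derivatives.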

Enterococcus faecium = test: Antibacterial activity against Enterococcus faecium BM4105RF after 24 hrs by microbroth dilution method; format: functional; how it was run: as §2
Pseudomonas aeruginosa = test: Antibacterial activity against Pseudomonas aeruginosa ATCC 27853 after 24 hrs by microbroth dilution method; format: functional; settings: ATCC 27853, 24 h; how it was run: as §1
Acinetobacter baumannii = test: Antibacterial activity against Acinetobacter baumannii ATCC 19606 after 24 hrs by microbroth dilution method; format: functional; settings: ATCC 19606 = CIP 70.34 = JCM 6841, 24 h; how it was run: as §1
Staphylococcus aureus [6] = test: Antibacterial activity against Staphylococcus aureus ATCC 29213 after 24 hrs by microbroth dilution method; format: functional; settings: ATCC 29213, 24 h; how it was run: as §1
Escherichia coli [7] = test: Antibacterial activity against Escherichia coli ATCC 25922 after 24 hrs by microbroth dilution method; format: functional; settings: ATCC 25922, 24 h; how it was run: as §1
Staphylococcus aureus [8] = test: Antibacterial activity against methicillin-resistant Staphylococcus aureus 33591 after 24 hrs by microbroth dilution method; format: functional; settings: Staphylococcus aureus, 33591, 24 h; how it was run: as §2
Citrobacter freundii = test: Antibacterial activity against Citrobacter freundii 4747CFAA after 24 hrs by microbroth dilution method; format: functional; how it was run: as §1
Escherichia coli [9] = test: Antibacterial activity against Escherichia coli K-12 after 24 hrs by microbroth dilution method; format: functional; settings: K-12, 24 h; how it was run: as §1
DU-145 = test: Cytotoxicity against human DU145 cells after 48 hrs by SRB assay; format: cell-based; settings: for IC50: Homo sapiens, DU-145, 48 h
How it was run: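 Cells cultured per ATCC protocols, seeded and grown 24 h (37 °C, 5% CO2), then treated in triplicate at final 20, 10, 5, 2.5, 1.25, 0.625 and 0.0625 μM for 48 h. Fixed with cold TCA (16% final, 4 °C, 1 h), stained with SRB in 1% acetic acid, dye solubilized in 10 mM Tris base, A560 read. IC50 derived; study in duplicate.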

[10] = Inhibition of Escherichia coli DNA topoisomerase 1 using plasmid pBAD-GFPuv as substrate after 15 mins by agarose gel electrophoresis
How it was run: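 E. coli topoisomerase I at 6 nM relaxing 150 ng supercoiled pBAD-GFPuv. 15 min at 37 °C, phenol-stopped, 1% agarose gel, ethidium stain. IC50 is the concentration leaving 50% DNA supercoiled; three independent determinations.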

Escherichia coli [11] = test: Inhibition of Escherichia coli RNA topoisomerase 1 using circular RNA as substrate up to 50 uM after 1.5 hrs by SDS-PAGE analysis
How it was run: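 10 nM E. coli topoisomerase I premixed with reaction buffer and inhibitor diluted in DMSO, then circular RNA substrate added; 1.5 h incubation. Stopped with proteinase K/SDS/EDTA buffer. Trefoil RNA knot product separated from circular substrate on 15% TBE−urea gels and detected by phosphorimaging. DMSO-only control included.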

Escherichia coli [12] = test: Inhibition of Escherichia coli DNA gyrase using relaxed plasmid pBAD-GFPuv as substrate after 30 mins by agarose gel electrophoresis

Structure (SMILES)	MIC (Enterobacter cloacae) [µg/mL]	Activity [1]	MIC [2] [µg/mL]	MIC (Klebsiella pneumoniae) [µg/mL]	MIC (Enterococcus faecalis) [µg/mL]	MIC (Shigella flexneri) [µg/mL]	MIC (Staphylococcus aureus [3]) [µg/mL]	MIC (Staphylococcus aureus [4]) [µg/mL]	ΔTm [5] [°C]	MIC (Enterococcus faecium) [µg/mL]	MIC (Pseudomonas aeruginosa) [µg/mL]	MIC (Acinetobacter baumannii) [µg/mL]	MIC (Staphylococcus aureus [6]) [µg/mL]	MIC (Escherichia coli [7]) [µg/mL]	MIC (Staphylococcus aureus [8]) [µg/mL]	MIC (Citrobacter freundii) [µg/mL]	MIC (Escherichia coli [9]) [µg/mL]	other results
CN1CCN(c2ccc3nc(-c4ccc(OCCCN)cc4)[nH]c3c2)CC1	> 32	Active	> 32	> 32	> 32	> 32	> 32	> 32	3.3	> 32	> 32	> 32	> 32	> 32	> 32	> 32	> 32	–
CN1CCN(c2ccc3nc(-c4ccc(OCCCNC(=O)OC(C)(C)C)cc4)[nH]c3c2)CC1	> 32	Active	> 32	> 32	16 to 32 (≈ 34.4 to 68.7 µM)	> 32	16 to 32 (≈ 34.4 to 68.7 µM)	> 32	1	> 32	16 (≈ 34.4 µM)	> 32	16 to 32 (≈ 34.4 to 68.7 µM)	16 (≈ 34.4 µM)	> 32	> 32	16 (≈ 34.4 µM)	–
C#Cc1ccc(-c2cn(CCOc3ccc(-c4nc5ccc(N6CCN(C)CC6)cc5[nH]4)cc3)nn2)cc1	> 32	Active	> 32	> 32	16 to 32 (≈ 31.8 to 63.5 µM)	> 32	16 (≈ 31.8 µM)	> 32	1.9	> 32	16 (≈ 31.8 µM)	> 32	16 to 32 (≈ 31.8 to 63.5 µM)	16 (≈ 31.8 µM)	> 32	> 32	16 (≈ 31.8 µM)	–
C#CCOCCCCCCOc1ccc(-c2nc3ccc(N4CCN(C)CC4)cc3[nH]2)cc1	> 32	Active	> 32	> 32	16 to 32 (≈ 35.8 to 71.7 µM)	> 32	16 to 32 (≈ 35.8 to 71.7 µM)	> 32	1.4	> 32	16 (≈ 35.8 µM)	> 32	16 to 32 (≈ 35.8 to 71.7 µM)	16 (≈ 35.8 µM)	> 32	> 32	16 (≈ 35.8 µM)	–
C#CCOc1ccc(-c2nc3ccc(N4CCN(C)CC4)cc3[nH]2)cc1	> 32	Active	> 32	> 32	16 to 32 (≈ 46.2 to 92.4 µM)	> 32	16 to 32 (≈ 46.2 to 92.4 µM)	> 32	2.6	> 32	16 (≈ 46.2 µM)	> 32	≥ 32	16 (≈ 46.2 µM)	> 32	> 32	16 (≈ 46.2 µM)	–
C#CCCCCCCc1cn(CCOc2ccc(-c3nc4ccc(N5CCN(C)CC5)cc4[nH]3)cc2)nn1	> 32	Active	> 32	> 32	16 to 32 (≈ 31.3 to 62.5 µM)	> 32	16 to 32 (≈ 31.3 to 62.5 µM)	–	0.5	> 32	16 (≈ 31.3 µM)	> 32	16 to 32 (≈ 31.3 to 62.5 µM)	16 (≈ 31.3 µM)	–	> 32	16 (≈ 31.3 µM)	–
C#CCOCCOCCOCCOCCOCCOCCOc1ccc(-c2nc3ccc(-c4nc5ccc(N6CCN(C)CC6)cc5[nH]4)cc3[nH]2)cc1	> 32	Active	16 to 32 (≈ 22 to 44 µM)	> 32	16 to 32 (≈ 22 to 44 µM)	≥ 32	16 to 32 (≈ 22 to 44 µM)	> 32	13.1	≥ 32	16 to 32 (≈ 22 to 44 µM)	> 32	16 to 32 (≈ 22 to 44 µM)	16 to 32 (≈ 22 to 44 µM)	> 32	> 32	2 to 4 (≈ 2.75 to 5.5 µM)	IC50 (DU-145): > 10 µM; IC50 [10]: > 50 µM; inhibition (Escherichia coli [11]): inactive
CN1CCN(c2cc(C(=O)O)c3nc(-c4ccc(O)cc4)[nH]c3c2)CC1	–	Active	–	–	> 32	–	> 32	–	0	–	> 32	–	> 32	> 32	–	–	> 32	–
COC(=O)c1cc(N2CCN(C)CC2)cc2[nH]c(-c3ccc(O)cc3)nc12	> 32	Active	> 32	> 32	16 to 32 (≈ 43.7 to 87.3 µM)	> 32	16 to 32 (≈ 43.7 to 87.3 µM)	> 32	0	> 32	16 (≈ 43.7 µM)	> 32	16 to 32 (≈ 43.7 to 87.3 µM)	16 (≈ 43.7 µM)	> 32	> 32	16 (≈ 43.7 µM)	–
CN1CCN(c2ccc3nc(-c4ccc(OCCN=[N+]=[N-])cc4)[nH]c3c2)CC1	> 32	Active	> 32	> 32	16 to 32 (≈ 42.4 to 84.8 µM)	> 32	16 to 32 (≈ 42.4 to 84.8 µM)	> 32	1.9	> 32	16 (≈ 42.4 µM)	> 32	≥ 32	16 (≈ 42.4 µM)	> 32	> 32	16 (≈ 42.4 µM)	–
Oc1ccc(-c2nc3ccccc3[nH]2)cc1	> 32	Active	> 32	> 32	16 (≈ 76.1 µM)	> 32	16 to 32 (≈ 76.1 to 152 µM)	> 32	0	> 32	16 (≈ 76.1 µM)	16 to 32 (≈ 76.1 to 152 µM)	16 to 32 (≈ 76.1 to 152 µM)	16 (≈ 76.1 µM)	> 32	> 32	16 (≈ 76.1 µM)	–
CCOc1ccc(-c2nc3ccc(N4CCN(C)CC4)cc3[nH]2)cc1	> 32	Active	> 32	> 32	16 (≈ 47.6 µM)	> 32	16 to 32 (≈ 47.6 to 95.1 µM)	> 32	1.7	> 32	16 (≈ 47.6 µM)	> 32	16 to 32 (≈ 47.6 to 95.1 µM)	16 (≈ 47.6 µM)	> 32	> 32	16 (≈ 47.6 µM)	–
CN1CCN(c2ccc3nc(-c4ccc(OCc5cn(CCN=[N+]=[N-])nn5)cc4)[nH]c3c2)CC1	> 32	Active	> 32	> 32	16 to 32 (≈ 34.9 to 69.8 µM)	> 32	16 to 32 (≈ 34.9 to 69.8 µM)	> 32	1.2	> 32	16 (≈ 34.9 µM)	> 32	16 to 32 (≈ 34.9 to 69.8 µM)	16 (≈ 34.9 µM)	> 32	> 32	16 (≈ 34.9 µM)	–
C#CCOCCCCOc1ccc(-c2nc3ccc(-c4nc5ccc(N6CCN(C)CC6)cc5[nH]4)cc3[nH]2)cc1	> 32	–	4 (≈ 7.48 µM)	> 32	–	4 (≈ 7.48 µM)	–	1 to 2 (≈ 1.87 to 3.74 µM)	–	1 to 2 (≈ 1.87 to 3.74 µM)	16 (≈ 29.9 µM)	8 (≈ 15 µM)	–	8 to 16 (≈ 15 to 29.9 µM)	1 (≈ 1.87 µM)	–	–	Activity (DU-145; human, du-145, 48 h): Toxic; inhibition (Escherichia coli [11]): inactive; inhibition (Escherichia coli [12]): inactive
CN1CCN(c2ccc3nc(-c4ccc5nc(-c6ccc(O)cc6)[nH]c5c4)[nH]c3c2)CC1.Cl.Cl.Cl	–	–	–	–	16 to 32	–	16 to 32	–	–	–	8	–	> 32	8 to 16	–	–	8	IC50 (DU-145): > 10 µM
